M5 ag = CHRM5 agonism in calcium assay; AID 624037; 360,000 compounds, 0.19% hits; P08912; activation, % at 3 µM; CHO-K1 hM5 cells, Fluo-8 calcium fluorescence; 0% DMSO wells, 100% maximal acetylcholine response;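 active = activation above the run's mean over test compounds plus 3 SD, cut at about 23% in these data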;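 note: signal is peak over basal fluorescence ratio across the kinetic read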
Target sequence (P08912 whole entry, looked up): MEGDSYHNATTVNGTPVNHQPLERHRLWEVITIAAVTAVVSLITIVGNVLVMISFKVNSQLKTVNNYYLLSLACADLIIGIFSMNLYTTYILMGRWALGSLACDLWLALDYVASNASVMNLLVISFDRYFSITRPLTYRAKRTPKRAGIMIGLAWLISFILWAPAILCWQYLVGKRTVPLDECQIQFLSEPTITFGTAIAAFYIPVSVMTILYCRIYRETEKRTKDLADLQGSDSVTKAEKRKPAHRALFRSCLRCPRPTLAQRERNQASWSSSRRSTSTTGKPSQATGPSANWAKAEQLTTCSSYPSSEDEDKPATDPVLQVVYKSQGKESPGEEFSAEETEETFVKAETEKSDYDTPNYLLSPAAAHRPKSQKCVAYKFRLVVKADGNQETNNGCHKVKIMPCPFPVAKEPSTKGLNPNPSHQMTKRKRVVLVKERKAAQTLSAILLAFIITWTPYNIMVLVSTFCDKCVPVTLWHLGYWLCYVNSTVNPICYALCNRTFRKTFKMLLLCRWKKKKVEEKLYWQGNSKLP
CHRM4 PAM = CHRM4 positive allosteric modulation | P08173 | CHO-K1 hM4/Gqi5, Fluo-8 calcium fluorescence, ACh EC20; 0% = ACh EC20, 100% = maximal ACh | activation, % at 3 µM | 360,000 compounds, 0.4% hits;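 active = activation above its plate's cutoff, the mean activation of sample wells plus 3 SD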
M4 antag = CHRM4 antagonism in calcium assay | P08173 | CHO-hM4 cells, ACh EC80, Fluo-8 calcium fluorescence | inhibition, % at 3 µM | 360,000 compounds, 0.73% hits | AID 624125;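 active = inhibition above its plate's cutoff, the mean inhibition of sample wells plus 3 SD, cut at about 27% in these data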
CHRM5 PAM = CHRM5 positive allosteric modulation; AID 624038; P08912; CHO-K1 hM5, Fluo-8 calcium, ACh EC20 PAM; 0% = ACh EC20, 100% = ACh EC100; 360,000 compounds, 0.3% hits; activation, % at 3 µM;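 active = activation above the run cutoff, the mean activation of all test compounds plus 3 SD, cut at about 18% in these data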
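Replicates: One well per compound, no replicates | System: Human M5 receptor in CHO-K1 cells | Benchmarks: Low control EC20 acetylcholine (0%), high control EC100 acetylcholine (100%) | Probe or stimulus: Acetylcholine, EC20 level | Times: Fluo-8 loading 80 min at 37 °C plus 30 min room temperature | Signal: Intracellular calcium via Fluo-8 fluorescence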
M4 ag = agonists of human muscarinic M4 receptor (CHRM4); P08173; CHO-K1 hM4/Gqi5, Fluo-8 calcium fluorescence; vehicle 0%, full acetylcholine response 100%; activation, % at 3 µM; 360,000 compounds, 0.14% hits;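 active = activation above the run mean over all test wells plus 3 SD, cut at about 32% in these data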;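 note: peak over basal fluorescence ratio per well then scaled between controls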
M5 antag = blocks acetylcholine activation of human M5 receptor. P08912. 360,000 compounds, 0.59% hits. CHO-hM5 cells, Fluo-8 calcium fluorescence, ACh EC80. inhibition, % at 3 µM;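 active = inhibition above a per-plate cutoff, the mean of that plate's test compounds plus 3 SD, cut at about 27% in these data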
A number is an active result; - = inactive. Shown are actives, neighbours in structure and some others; about 1.8% of the full set was active somewhere.

SMILES	M5 ag	CHRM4 PAM	M4 antag	CHRM5 PAM	M4 ag	M5 antag
O=C1CCCC(O)=C1N=Nc1cccc(C(=O)O)c1	-	20	-	-	-	-
CCN1/C(=C/C(C)=C/c2sc3ccccc3[n+]2CC)Sc2ccccc21	-	-	34.5	-	-	42.5
Cc1ccc(OCC(O)Cn2c(=N)n(Cc3ccccc3)c3ccccc32)cc1 (stereo not given)	-	-	-	-	33	-
COc1cc(/C=C/C(=O)OCC(=O)c2ccc(OC(F)F)cc2)ccc1O	27.0	-	-	-	-	-
Cc1cccc2sc(N(CCCN(C)C)C(=O)c3nc4ccccc4s3)nc12	-	-	-	-	-	-
CCOC(=O)C1(CCCc2ccccc2)CCN(C2CCN(C(C)=O)CC2)CC1	-	-	-	-	-	30.1
CC(O)[C@H]1CNC(=O)C(=O)N1CCc1cc(C(F)(F)F)cc(C(F)(F)F)c1 (stereo not given in full)	-	-	-	-	-	42
O=C(c1ccc2c(c1)OCO2)C1CCCN(Cc2ccc(OC(F)F)cc2)C1 (stereo not given)	-	-	33.5	-	-	-
Cc1ccc(C(C)C)c(OCCCn2ccnc2C)c1	-	-	73	-	-	91
Cn1ccc2c(-c3ccc(C(=O)O)cc3)cc3c(c21)C1CCC3O1 (stereo not given)	-	-	-	-	-	-
COc1ccc2c(C)cc(=O)[nH]c2c1	-	23	-	40	-	-
Cc1ccc(NS(=O)(=O)c2ccc(C(=O)N3CC(C)OC(C)C3)cc2)cc1 (stereo not given)	30.9	-	-	-	-	-
CCc1ccc(/C=C2\SC(=S)N(CCCC(=O)N3CCN(C)CC3)C2=O)cc1	-	-	-	-	-	-
COc1ccc(-n2c(C)nn(C)c2=O)cc1	-	-	-	-	-	-
COc1ccccc1NC(=O)CSc1nnc(COc2ccccc2C)o1	-	-	100	-	-	-
O=c1c2ccccc2oc2nc(-c3ccco3)n(Cc3ccccc3)c(=O)c12	-	-	-	36.6	-	-
COc1ccc(S(=O)(=O)N2CCCCC2)cc1NC(=O)CCNC(=O)c1ccco1	-	-	-	-	-	-
COc1ccc(/C=N/NC(=O)c2cccc([N+](=O)[O-])c2)cc1OC(=O)c1ccc(C)cc1	-	-	-	57	-	-
COc1ccc(CNC(=O)[C@@H]2CC=C[C@@H]3CCN(Cc4ccc(Cl)c(Cl)c4)C(=O)[C@@H]32)cc1	-	-	-	-	-	-
Cc1c(NC(=O)Nc2cc(Cl)ccc2Cl)c(=O)n(-c2ccccc2)n1C	-	-	-	-	-	29
CCOc1ccc(NS(=O)(=O)c2cc(OCC(N)=O)c(C)cc2Cl)cc1	-	27	-	-	-	-
Cc1cc2c(c(=O)n1CC1CCCO1)C(c1ccc3c(c1)OCO3)C(C#N)=C(N)O2 (stereo not given)	-	-	-	-	-	-
CCc1ccc(N=C2NC(=O)/C(=C/c3cc(OC)c(O)c(OC)c3)S2)cc1	23.8	-	-	-	-	-
Cc1cc(C)c2c(N)c(C(=O)NC3CCCC3)sc2n1	-	51.8	61.3	-	36.3	-
O=C(NCCn1cc(SCc2ccc(F)cc2)c2ccccc21)c1ccccc1F	-	-	28	-	-	-
SMILES	M5 ag	CHRM4 PAM	M4 antag	CHRM5 PAM	M4 ag	M5 antag
CC(=O)Nc1csc2ccccc12	-	-	-	-	-	-
CCCCN1C(=O)N(CCc2ccc(F)cc2)S(=O)(=O)c2cc(C(F)(F)F)ccc21	-	-	-	-	-	-
CCOC(=O)CSc1nnc(-c2c[nH]c3ccccc23)o1	-	-	100	-	-	-
O=C1C2C3c4ccccc4C(c4ccccc43)[C@@H]2C(=O)N1c1ccccn1 (stereo not given in full)	-	-	-	-	-	-
CCOc1ccc(C(=O)Nc2ccc(N3CCN(C(C)=O)CC3)cc2)cc1[N+](=O)[O-]	-	-	-	-	-	-
O=C(CS(=O)(=O)c1ccccc1)Nc1ccc(Br)cn1	-	-	-	19.7	-	-
Cc1ccc2nc(SCC(=O)N3CCC(Cc4ccccc4)CC3)nc(=O)n2c1	-	-	-	-	35	-
Cc1ccc(C)n1-c1ccc(C(=O)NCc2ccncc2)cc1	-	-	-	-	-	-
O=C(N/N=C\c1c(O)ccc2ccccc12)c1cncc(Br)c1	67	-	-	-	38	-
CC(C)N(C)Cc1nnnn1CC(=O)NCCc1cccc(C(F)(F)F)c1	-	-	-	22	-	-
Cc1cc(N2CCC(C)CC2)c(F)cc1[N+](=O)[O-]	-	-	-	-	-	-
Cc1ccc(-n2c(SCC(N)=O)nnc2-c2ccc(S(=O)(=O)N3CCCCC3)cc2)c(C)c1	-	-	99	-	-	-
O=C(CN1CCCC1)N1c2ccccc2Sc2ccc(Cl)cc21	-	-	93.9	-	-	95.9
CN(N)c1nc(C(F)(F)F)nc2ccccc12	-	-	-	-	-	-
COc1ccc(CN(C(=O)CSc2nnc(-c3c[nH]c4ccccc34)o2)c2ccc(F)cc2)cc1OC	-	-	41	-	-	-
COc1ccc(-c2csc(NC(=O)c3ccc(S(C)(=O)=O)cc3)n2)cc1	23	-	-	-	-	-
O=C(CCCc1ccccc1)NCCCN1CCOCC1	-	-	-	-	-	-
N#Cc1ccc(CN2CCN(C(=O)Cn3nc(C(N)=O)c4ccccc4c3=O)CC2)cc1	-	-	-	-	-	-
CCc1nnc(NC(=O)CSc2nc3ccccc3o2)s1	-	-	-	-	-	-
CCOC(=O)c1c(NC(=O)COC(=O)c2ccc(Cl)nc2)sc(C(=O)N(C)C)c1C	-	-	-	-	-	-
CCOc1ccc(/C=C/[N+](=O)[O-])c2ccccc12	54	-	40	-	-	86
CC[C@@H](C)[C@@H]1CN([C@@H](C)CN2CCC[C@H]2CN2C(N)=NC[C@@H]2Cc2ccccc2)C(=N)N1CCCC1CCCC1	-	-	65	-	-	-
CCCCNC(=O)NS(=O)(=O)c1ccc(C)cc1	-	-	-	-	-	-
COCCN(C(=O)COC(=O)c1nc(Cl)ccc1Cl)c1c(N)n(Cc2ccccc2)c(=O)[nH]c1=O	-	-	27	-	-	-
CCn1c(=O)c2cc(C(=O)NCCN3CCOCC3)sc2c2ccccc21	-	-	76	-	-	-
COc1cccc(C2CC(=O)N3CN(c4ccccc4F)CSC3=C2C#N)c1 (stereo not given)	-	-	-	-	-	-
COc1ccc(C(N)c2csc(Nc3cc(Oc4ccccc4)ncn3)n2)cc1 (stereo not given)	-	-	41	-	-	30
O=C(CCC(=O)N1CCOCC1)NCCc1ccc(Cl)cc1Cl	-	-	-	-	-	-
COCCCn1c(SCC(N)=O)nnc1-c1ccccc1	-	-	-	-	-	-

Bioassay records as filed in PubChem BioAssay.
